Experimental data taken from ChEMBL document CHEMBL1157014, “Synthesis, characterization and biological evaluation of some thiourea derivatives bearing benzothiazole moiety as potential antimicrobial and anticancer agents” (Eur J Med Chem, 2010).
In brackets after ≈: the same amount, converted by molar mass.

Tests used:
Enterobacter cloacae = test: Antibacterial activity against Enterobacter cloacae ATCC 13047 after 24 hrs by browth microdilution assay; format: functional
Outline: (§1)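 Broth microdilution per CLSI. Colonies suspended in 0.9% saline and adjusted to McFarland 0.5. Compounds dissolved in DMSO, diluted with distilled water to 100, 50, 25, 12.5, 6.25 and 3.125 µg/ml, with DMSO as negative control. Gentamycin (Gram-negative) and amikacin (Gram-positive) served as reference drugs. Incubation at 37 °C for 24 h. MIC taken as the lowest concentration preventing visible growth.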

Proteus vulgaris = test: Antibacterial activity against Proteus vulgaris ATCC 13315 after 24 hrs by browth microdilution assay; format: functional; outline: as §1
Pseudomonas aeruginosa = test: Antibacterial activity against Pseudomonas aeruginosa ATCC 27853 after 24 hrs by browth microdilution assay; format: functional; outline: as §1
Candida tropicalis = test: Antifungal activity against Candida tropicalis ATCC 20336 after 48 hrs by browth microdilution assay; format: functional
Outline: (§2)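 Yeast colonies suspended in 0.9% saline and adjusted to McFarland 0.5, then tested by CLSI broth microdilution. Compounds in DMSO, diluted with distilled water to 3.125–100 µg/ml, with DMSO as negative control and nystatin as reference. Incubation at 37 °C, read after 48 h. MIC is the lowest concentration with no visible growth.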

Staphylococcus aureus = test: Antibacterial activity against Staphylococcus aureus ATCC 29213 after 24 hrs by browth microdilution assay; format: functional; conditions: ATCC 29213, 24 h; outline: as §1
[1] = test system: Staphylococcus aureus (ATCC 25923); test: Antibacterial activity against Staphylococcus aureus ATCC 25923 after 24 hrs by browth microdilution assay; conditions: ATCC 25923, 24 h
MCF7 [2] = test: Cytotoxicity against human MCF7 after 24 hrs by MTT assay; format: functional, cell-based; conditions: MCF7, 24 h
Outline: (§3)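 Cells grown in MEM with 10% FBS and 1% glutamine at 5% CO2, seeded at 1.0×10^4 cells. Exposed to compounds at 1–100 µM in medium containing 0.1% DMSO for 24 h at 37 °C. MTT (1 mg/ml) added for 5 h at 37 °C, then DMSO added and absorbance read at 540 nm. Run in triplicate; IC50 determined.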

Pichia kudriavzevii = test: Antifungal activity against Candida krusei ATCC 6268 after 48 hrs by browth microdilution assay; format: functional; outline: as §2
HeLa = test: Cytotoxicity against human HeLa after 24 hrs by MTT assay; format: functional, cell-based; outline: as §3
[3] = test system: Staphylococcus epidermidis; test: Antibacterial activity against Staphylococcus epidermidis ATCC 12228 after 24 hrs by browth microdilution assay; format: functional; conditions: ATCC 12228, 24 h; outline: as §1
Nakaseomyces glabratus = test: Antifungal activity against Candida glabrata ATCC 32554 after 48 hrs by browth microdilution assay; format: functional; outline: as §2
MCF7 [4] = test: Cytotoxicity against human MCF7 after 48 hrs by MTT assay; format: functional, cell-based; conditions: MCF7, 48 h
Outline: (§4)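 MCF-7 cells in MEM with 10% FBS at 5% CO2 were exposed to compounds (1–100 µM, 0.1% DMSO vehicle) for 48 or 72 h before MTT read-out. IC50 values came from the MTT assay.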

Escherichia coli = test: microbe, parasite or virus in culture; conditions: ATCC 25922, 24 h
Candida albicans = test: Antifungal activity against Candida albicans ATCC 90028 after 48 hrs by browth microdilution assay; format: functional; outline: as §2
MCF7 [5] = test: Cytotoxicity against human MCF7 after 72 hrs by MTT assay; format: functional, cell-based; conditions: MCF7, 72 h; outline: as §4
Enterococcus faecalis = test: Antibacterial activity against Enterococcus faecalis ATCC 29212 after 24 hrs by browth microdilution assay; format: functional; conditions: ATCC 29212, 24 h; outline: as §1

| Compound | MIC (Candida tropicalis; ATCC 20336, 48 h) [µg/mL] | MIC (Staphylococcus aureus) [µg/mL] | MIC (Enterobacter cloacae; ATCC 13047, 24 h) [µg/mL] | MIC [1] [µg/mL] | IC50 (MCF7 [2]) [µM] | MIC (Pichia kudriavzevii; ATCC 6268, 48 h) [µg/mL] | IC50 (HeLa) [µM] | MIC [3] [µg/mL] | MIC (Nakaseomyces glabratus; ATCC 32554, 48 h) [µg/mL] | MIC (Proteus vulgaris; ATCC 13315, 24 h) [µg/mL] | MIC (Pseudomonas aeruginosa; ATCC 27853, 24 h) [µg/mL] | MIC (Escherichia coli) [µg/mL] | MIC (Candida albicans; ATCC 90028, 48 h) [µg/mL] | MIC (Enterococcus faecalis) [µg/mL] | other results |
| --- | --- | --- | --- | --- | --- | --- | --- | --- | --- | --- | --- | --- | --- | --- | --- |
| GENTAMICIN |  |  |  |  |  |  |  |  |  |  |  |  |  |  | MIC (Enterobacter cloacae): 2 µg/mL; MIC (Proteus vulgaris): 2 µg/mL; MIC (Pseudomonas aeruginosa): 1 µg/mL |
| Nc1ccc2sc(NC(=S)NC(=O)N3CCOCC3)nc2c1 | 20 (≈ 59.3 µM) | 25 (≈ 74.1 µM) | 25 (≈ 74.1 µM) | 50 (≈ 148 µM) | 26.4 | 25 (≈ 74.1 µM) | 45.3 | 20 (≈ 59.3 µM) | 15 (≈ 44.5 µM) | 20 (≈ 59.3 µM) | 50 (≈ 148 µM) | 20 (≈ 59.3 µM) | 20 (≈ 59.3 µM) | 50 (≈ 148 µM) | IC50 (MCF7 [4]): 19.2 µM; IC50 (MCF7 [5]): 17.1 µM |
| O=C(NC(=S)Nc1nc2ccccc2s1)N1CCOCC1 | 25 (≈ 77.5 µM) | 50 (≈ 155 µM) | 25 (≈ 77.5 µM) | 50 (≈ 155 µM) | 29.3 | 25 (≈ 77.5 µM) | 51.8 | 25 (≈ 77.5 µM) | 25 (≈ 77.5 µM) | 25 (≈ 77.5 µM) | 50 (≈ 155 µM) | 25 (≈ 77.5 µM) | 25 (≈ 77.5 µM) | 50 (≈ 155 µM) |  |
| O=C(NC(=S)Nc1nc2ccccc2s1)c1cccs1 | 50 (≈ 157 µM) | 50 (≈ 157 µM) | 50 (≈ 157 µM) | 50 (≈ 157 µM) | 32.6 | 25 (≈ 78.3 µM) | 68.2 | 50 (≈ 157 µM) | 25 (≈ 78.3 µM) | 50 (≈ 157 µM) | 50 (≈ 157 µM) | 25 (≈ 78.3 µM) | 50 (≈ 157 µM) | 50 (≈ 157 µM) |  |
| Nc1ccc2sc(NC(=S)NC(=O)c3ccccc3)nc2c1 | 50 (≈ 152 µM) | 50 (≈ 152 µM) | 50 (≈ 152 µM) | 50 (≈ 152 µM) | 38.6 | 25 (≈ 76.1 µM) | 70.1 | 50 (≈ 152 µM) | 25 (≈ 76.1 µM) | 50 (≈ 152 µM) | 50 (≈ 152 µM) | 50 (≈ 152 µM) | 25 (≈ 76.1 µM) | 50 (≈ 152 µM) |  |
| O=C(NC(=S)Nc1nc2ccccc2s1)c1ccccc1 | 50 (≈ 160 µM) |  |  |  | 37.3 | 50 (≈ 160 µM) | 57.5 |  | 25 (≈ 79.8 µM) |  |  |  | 50 (≈ 160 µM) |  |  |
| NYSTATIN |  |  |  |  |  |  |  |  |  |  |  |  |  |  | MIC (Candida tropicalis): 4 µg/mL; MIC (Pichia kudriavzevii): 0.5 µg/mL; MIC (Nakaseomyces glabratus): 2 µg/mL; MIC (Candida albicans): 1 µg/mL |
| O=C(NC(=S)Nc1nc2cc([N+](=O)[O-])ccc2s1)c1cccs1 | 15 (≈ 41.2 µM) | 25 (≈ 68.6 µM) | 15 (≈ 41.2 µM) | 25 (≈ 68.6 µM) | 35.9 | 20 (≈ 54.9 µM) | 72.6 | 10 (≈ 27.4 µM) | 10 (≈ 27.4 µM) | 20 (≈ 54.9 µM) | 20 (≈ 54.9 µM) | 15 (≈ 41.2 µM) | 15 (≈ 41.2 µM) | 15 (≈ 41.2 µM) |  |
| O=C(NC(=S)Nc1nc2cc([N+](=O)[O-])ccc2s1)c1ccc([N+](=O)[O-])cc1 | 25 (≈ 62 µM) | 50 (≈ 124 µM) | 25 (≈ 62 µM) | 50 (≈ 124 µM) | 35.2 | 25 (≈ 62 µM) | 68.5 | 25 (≈ 62 µM) | 25 (≈ 62 µM) | 25 (≈ 62 µM) | 50 (≈ 124 µM) | 50 (≈ 124 µM) | 25 (≈ 62 µM) | 50 (≈ 124 µM) |  |
| O=C(NC(=S)Nc1nc2cc(Br)ccc2s1)c1ccccc1 | 50 (≈ 127 µM) | 50 (≈ 127 µM) |  | 50 (≈ 127 µM) | 32.1 | 50 (≈ 127 µM) | 64.6 | 50 (≈ 127 µM) | 25 (≈ 63.7 µM) |  |  |  | 25 (≈ 63.7 µM) | 50 (≈ 127 µM) |  |
| CCCC(=O)NC(=S)Nc1nc2cc([N+](=O)[O-])ccc2s1 | 50 (≈ 154 µM) | 50 (≈ 154 µM) | 20 (≈ 61.7 µM) |  | > 100 | 25 (≈ 77.1 µM) |  | 50 (≈ 154 µM) | 25 (≈ 77.1 µM) | 20 (≈ 61.7 µM) | 20 (≈ 61.7 µM) |  | 20 (≈ 61.7 µM) | 50 (≈ 154 µM) |  |
